Calls of active or inactive are those of the source.
Assays:
[1] = tested on: Plasma; assay: Anticoagulant activity in rabbit plasma assessed as prothrombin time at 2 mM after 2 mins; type: functional, Oryctolagus cuniculus
How it was run: (§1)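 Rabbit plasma was preincubated 2 min at 37 °C with compound dissolved in 0.05 M Tris buffer plus Tris/0.1 M NaCl, pH 7.5. Clotting was triggered with thromboplastin-calcium reagent and read on a fibrometer. Clotting time is in seconds, mean ± SD (n = 3-5), with Student's t-test against control. A cut-off of >300 s was scored as no clotting.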

[2] = tested on: Plasma; assay: Anticoagulant activity in rabbit plasma assessed as thrombin time at 2 mM after 2 mins; type: functional, Oryctolagus cuniculus
How it was run: (§2)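 Rabbit plasma, 0.05 M Tris buffer and compound in Tris were preincubated for 2 min at 37 °C. Clotting was started with bovine thrombin (3-4 NIH units/mL) and timed on a fibrometer. Clotting time is in seconds, mean ± SD (n = 3-5), with Student's t-test against control. Clotting beyond 300 s was scored as no clotting.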

[3] = tested on: Plasma; assay: Anticoagulant activity in rabbit plasma assessed as activated partial thromboplastin time at 2 mM after 2 mins; type: functional, Oryctolagus cuniculus
How it was run: (§3)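 Rabbit plasma with test compound in 0.05 M Tris buffer was incubated with APTT reagent for 2 min at 37 °C. Clotting was started with 25 mM CaCl2 and timed on a fibrometer. Clotting time is in seconds, mean ± SD (n = 3-5), compared with control by Student's t-test. Clotting beyond 300 s was scored as no clotting.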

[4] = target: T1, Prothrombin (Bos taurus, UniProt P00735); assay: Inhibition of bovine thrombin-catalyzed hydrolysis of S-2238
How it was run: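 Bovine plasma thrombin (0.19 NIH units/mL solution) in 0.05 M Tris with 0.1 M NaCl (pH 7.5) was preincubated with compound for 2 min at 37 °C. S-2238 was added as a 0.66 mM solution to start the reaction. p-Nitroaniline release was followed at 405 nm over 5 min and expressed as % inhibition. IC50 is the concentration that inhibits 50% of initial activity. Mean of three experiments.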

[5] = target: T1, Prothrombin; assay: Inhibition of bovine thrombin-catalyzed hydrolysis of fibrinogen
How it was run: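 Compound at various concentrations was preincubated with thrombin (0.05 NIH units/mL solution) for 3 min at 37 °C. The reaction was started with fibrinogen (2 mg/mL solution). Clot turbidity was read at 405 nm for 5 min and velocities were taken as mOD/min. IC50 is the concentration that inhibits 50% of initial activity. Mean of three experiments.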

[6] = target: Prothrombin (Bos taurus) (UniProt P00735); assay: Inhibition of bovine thrombin at 200 uM by Lineweaver-Burke plot analysis
How it was run: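 Bovine plasma thrombin at a fixed 0.19 NIH units/mL was tested in 0.05 M Tris with 0.1 M NaCl (pH 7.5) at 37 °C, with S-2238 at 0.6 to 1.7 mM. Compound and enzyme were preincubated for under 2 min before substrate was added. Initial rates were plotted as Lineweaver-Burk plots and fitted by linear regression to give the inhibition type and Ki. Mean of three.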

[7] = tested on: Plasma; assay: Anticoagulant activity in rabbit plasma assessed as prothrombin time at 0.5 mM after 2 mins; type: functional, Oryctolagus cuniculus; how it was run: as §1
[8] = tested on: Plasma; assay: Anticoagulant activity in rabbit plasma assessed as thrombin time at 0.5 mM after 2 mins; type: functional, Oryctolagus cuniculus; how it was run: as §2
[9] = tested on: Plasma; assay: Anticoagulant activity in rabbit plasma assessed as activated partial thromboplastin time at 0.5 mM after 2 mins; type: functional, Oryctolagus cuniculus; how it was run: as §3
[10] = tested on: Plasma; assay: Anticoagulant activity in rabbit plasma assessed as prothrombin time at 0.1 mM after 2 mins; type: functional, Oryctolagus cuniculus; details: in the assay text read “1 mM” for “0.1 mM”; how it was run: as §1
[11] = tested on: Plasma; assay: Anticoagulant activity in rabbit plasma assessed as thrombin time at 0.1 mM after 2 mins; type: functional, Oryctolagus cuniculus; details: in the assay text read “1 mM” for “0.1 mM”; how it was run: as §2
[12] = tested on: Plasma; assay: Anticoagulant activity in rabbit plasma assessed as activated partial thromboplastin time at 0.1 mM after 2 mins; type: functional, Oryctolagus cuniculus; details: in the assay text read “1 mM” for “0.1 mM”; how it was run: as §3
[13] = target: T1, Prothrombin; assay: Inhibition of bovine thrombin by Lineweaver-Burke plot analysis
How it was run: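 Bovine plasma thrombin (0.19 NIH units/mL) was run in 0.05 M Tris/0.1 M NaCl, pH 7.5, at 37 °C. It was preincubated with compound for under 2 min, and the reaction was started with S-2238 at 0.6-1.7 mM. Initial rates were taken as p-nitroaniline release at 405 nm. Inhibition type and Ki came from linear-regression Lineweaver-Burk plots.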

[14] = target: T2, Coagulation factor X (Homo sapiens, UniProt P00742); assay: Inhibition of human factor 10a
How it was run: (§4)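 Compound and 0.20 mM S-2222 were mixed in 0.05 M Tris/0.1 M NaCl, pH 8.3. Reaction was started with factor Xa (50 ng/mL) and 4-nitroanilide release was read at 405 nm over 5 min at 37 °C. IC50 is the concentration giving 50% inhibition of initial activity, mean ± SD of three experiments. Ki was determined with S-2222 at 0.04-0.20 mM.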

[15] = target: T2, Coagulation factor X; assay: Inhibition of human factor 10a-catalyzed hydrolysis of S-2222; how it was run: as §4
[16] = target: Prothrombin (Bos taurus) (UniProt P00735); assay: Inhibition of bovine thrombin upto 100 uM
How it was run: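 Bovine plasma thrombin (0.19 NIH units/mL) in Tris/0.1 M NaCl, pH 7.5, was preincubated 2 min at 37 °C with compound in 0.1% DMSO, which also served as vehicle control. Reaction was started with S-2238 (0.66 mM, as added) and read as the rise in A405 over 5 min. Results are percent inhibition of thrombin activity.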

[17] = tested on: Plasma; assay: Anticoagulant activity in rabbit plasma assessed as prothrombin time at 0.25 mM after 2 mins; type: functional, Oryctolagus cuniculus
How it was run: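 PT: 0.05 M Tris/0.1 M NaCl (pH 7.5), compound in Tris and rabbit plasma incubated 2 min at 37 °C. Clotting started with thromboplastin-calcium reagent and timed on a fibrometer. Values are the mean of three determinations (mean ± SD, n = 3-5). Clotting >300 s was taken as no clotting.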

[18] = tested on: Plasma; assay: Anticoagulant activity in rabbit plasma assessed as thrombin time at 0.25 mM after 2 mins; type: functional, Oryctolagus cuniculus
How it was run: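 TT: rabbit plasma, 0.05 M Tris and compound in Tris preincubated 2 min, then bovine thrombin (3-4 NIH units/mL) added. Clotting was timed on a fibrometer at 37 °C. Values are the mean of three determinations (mean ± SD, n = 3-5), with >300 s taken as no clotting.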

[19] = tested on: Plasma; assay: Anticoagulant activity in rabbit plasma assessed as activated partial thromboplastin time at 0.25 mM after 2 mins; type: functional, Oryctolagus cuniculus
How it was run: (§5)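 APTT: rabbit plasma with compound (dissolved in 0.05 M Tris buffer) and APTT reagent preincubated 2 min, then clotting started with 25 mM CaCl2. Clotting time was read on a fibrometer at 37 °C. Values are the mean of three separate determinations (mean ± SD, n = 3-5), with clotting >300 s recorded as no clotting.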

[20] = tested on: Plasma; assay: Anticoagulant activity in rabbit plasma assessed as prothrombin time at 0.75 mM after 2 mins; type: functional, Oryctolagus cuniculus; how it was run: as §1
[21] = tested on: Plasma; assay: Anticoagulant activity in rabbit plasma assessed as thrombin time at 0.75 mM after 2 mins; type: functional, Oryctolagus cuniculus; how it was run: as §2
[22] = tested on: Plasma; assay: Anticoagulant activity in rabbit plasma assessed as activated partial thromboplastin time at 0.75 mM after 2 mins; type: functional, Oryctolagus cuniculus; how it was run: as §3
[23] = Toxicity in po dosed mouse; type: organism-based; details: in vivo
[24] = Toxicity in po dosed rat; type: organism-based; details: in vivo
[25] = tested on: Plasma; assay: Anticoagulant activity in rabbit plasma assessed as prothrombin time at 0.45 mM after 2 mins; type: functional, Oryctolagus cuniculus
How it was run: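 Rabbit plasma incubated 2 min at 37 °C with compound in 0.05 M Tris buffer plus 0.05 M Tris/0.1 M NaCl (pH 7.5); clotting started with thromboplastin-calcium reagent and timed on a fibrometer at 37 °C; clotting time in seconds, cut-off >300 s; average of three separate determinations (mean ± SD, n = 3-5).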

[26] = tested on: Plasma; assay: Anticoagulant activity in rabbit plasma assessed as activated partial thromboplastin time at 0.47 mM after 2 mins; type: functional, Oryctolagus cuniculus; how it was run: as §5

T2 sequence (P00742 41-179 limits assumed): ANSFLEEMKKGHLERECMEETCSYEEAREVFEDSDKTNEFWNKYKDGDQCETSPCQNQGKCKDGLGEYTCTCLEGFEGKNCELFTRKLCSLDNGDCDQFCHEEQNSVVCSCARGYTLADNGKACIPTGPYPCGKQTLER
T2 sequence (P00742 235-488 limits assumed): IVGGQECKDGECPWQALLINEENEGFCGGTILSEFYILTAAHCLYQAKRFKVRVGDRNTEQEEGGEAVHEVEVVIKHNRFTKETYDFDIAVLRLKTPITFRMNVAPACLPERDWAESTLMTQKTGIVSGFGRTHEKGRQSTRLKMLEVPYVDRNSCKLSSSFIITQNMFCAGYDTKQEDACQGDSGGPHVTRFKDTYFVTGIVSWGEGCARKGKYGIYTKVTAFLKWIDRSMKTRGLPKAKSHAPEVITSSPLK

SMILES	IC50 [4] [µM]	IC50 [5] [µM]	PT [7] [s]	TT [8] [s]	APTT [9] [s]	PT [10] [s]	TT [11] [s]	APTT [12] [s]	Ki [13] [µM]	Ki [14] [µM]	IC50 [15] [µM]	Activity [16]	also measured
O=C1O[C@H]2[C@H](O)[C@@H](CO)OC(O)[C@@H]2OC(=O)c2cc(O)c(O)c(O)c2-c2c1cc(O)c(O)c2O (stereo not given in full)	> 200	> 200											PT [1]: 10 s; TT [2]: 9.43 s; APTT [3]: 39.9 s; Activity [6]: inactive
O=C(OC[C@H]1OC(O)[C@H](OC(=O)c2cc(O)c(O)c(O)c2)[C@@H](O)[C@@H]1O)c1cc(O)c(O)c(O)c1 (stereo not given in full)	> 200	> 200											PT [1]: 11.1 s; TT [2]: 10.7 s; APTT [3]: 40.8 s; Activity [6]: inactive
O=C1OC[C@@H](O)[C@H]([C@@H]2OC(=O)c3cc(O)c(O)c(O)c3-c3c(O)c(O)c(O)c4c3C(=O)O[C@H]2[C@@H]4O)OC(=O)c2cc(O)c(O)c(O)c2-c2c1cc(O)c(O)c2O [CASUARIIN]	0.28	0.059	13.6	12.3	72.3	>300	>300	>300	0.98	0.45	0.72		
O=C(OC[C@H]1O[C@@H](OC(=O)c2ccccc2)[C@H](OC(=O)c2ccccc2)[C@@H](OC(=O)c2ccccc2)[C@@H]1OC(=O)c1ccccc1)c1ccccc1												inactive	
O=C1OC[C@H]2OC(O)[C@@H]3OC(=O)c4cc(O)c(O)c(O)c4-c4c(cc(O)c(O)c4O)C(=O)O[C@H]3[C@@H]2OC(=O)c2cc(O)c(O)c(O)c2-c2c1cc(O)c(O)c2O (stereo not given in full) [PEDUNCULAGIN]	0.18	0.15	13.5	22.7	43.7	>300	>300	>300	0.042	0.99	0.56		PT [17]: 10.2 s; TT [18]: 12.6 s; APTT [19]: 35.3 s; PT [20]: 15.2 s; TT [21]: 33.5 s; APTT [22]: 60.2 s; LD50 [23]: > 100 mg/kg; LD50 [24]: > 100 mg/kg
O=C(OC[C@H]1O[C@@H](OC(=O)c2cc(O)c(O)c(O)c2)[C@H](OC(=O)c2cc(O)c(O)c(O)c2)[C@@H](OC(=O)c2cc(O)c(O)c(O)c2)[C@@H]1OC(=O)c1cc(O)c(O)c(O)c1)c1cc(O)c(O)c(O)c1 [PENTAGALLOYL GLUCOSE]	0.11	0.05	> 300	> 300	> 300				3.9	0.57	0.17		PT [25]: >300 s; APTT [26]: >300 s; PT [17]: 13.9 s; TT [18]: >300 s; APTT [19]: 50.6 s
COc1cc(C(=O)OC[C@H]2O[C@@H](OC(=O)c3cc(OC)c(OC)c(OC)c3)[C@H](OC(=O)c3cc(OC)c(OC)c(OC)c3)[C@@H](OC(=O)c3cc(OC)c(OC)c(OC)c3)[C@@H]2OC(=O)c2cc(OC)c(OC)c(OC)c2)cc(OC)c1OC												inactive	
COc1cc2c(c(OC)c1OC)-c1c(cc(OC)c(OC)c1OC)C(=O)O[C@H]1[C@@H]3OC(=O)c4cc(OC)c(OC)c(OC)c4-c4c(cc(OC)c(OC)c4OC)C(=O)O[C@H]3C(OC)O[C@@H]1COC2=O (stereo not given in full)												inactive	
O=C1OC[C@@H](O)[C@H]([C@@H]2OC(=O)c3cc(O)c(O)c(O)c3-c3c(O)c(O)c(O)c4c3C(=O)O[C@H]2[C@H]4O)OC(=O)c2cc(O)c(O)c(O)c2-c2c1cc(O)c(O)c2O	0.19	0.026	13.9	16.2	31.6	>300	>300	>300	0.83	0.69	0.28		
O=C(OC1O[C@@H]2COC(=O)c3cc(O)c(O)c(O)c3-c3c(cc(O)c(O)c3O)C(=O)O[C@H]2[C@H](OC(=O)c2cc(O)c(O)c(O)c2)[C@H]1OC(=O)c1cc(O)c(O)c(O)c1)c1cc(O)c(O)c(O)c1 (stereo not given in full) [TELLIMAGRANDIN II]	0.07	0.014	11.9	18.7	45.7	>300	>300	>300	0.42	0.44	0.21		

Reference: ChEMBL document CHEMBL1151307, “Effects of tannins from Geum japonicum on the catalytic activity of thrombin and factor Xa of blood coagulation cascade” (J Nat Prod, 1998)
